pIC50: −log10 of the molar value.
How the values were obtained:
Plasmodium falciparum [1] = experiment: Antimalarial activity against chloroquine-sensitive Plasmodium falciparum 3D7; type: functional, organism-based
Procedure, shortened: (§1)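 P. falciparum blood-stage cultures at 37 °C under 5% CO2, 5% O2. Samples taken 72 h after drug addition, fixed in 2% paraformaldehyde about 1 h, then stained with 50 nM YOYO-1 in PBS for 24 h in the dark at 4 °C. Percent parasitized RBCs read by flow cytometry against no-drug cultures. Doses 0.1–200 nM in triplicate. IC50 from a variable-slope sigmoidal fit.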

Plasmodium falciparum [2] = experiment: Antimalarial activity against multidrug-resistant Plasmodium falciparum W2; type: functional, organism-based; procedure, shortened: as §1

SMILES	pIC50 (Plasmodium falciparum [1])	pIC50 (Plasmodium falciparum [2])
CCCN(CCCCNc1ccnc2cc(Cl)ccc12)Cc1cccc(OC)c1O	9.00	8.37
CCCN(CCCNc1ccnc2cc(Cl)ccc12)Cc1cc(F)ccc1OC	8.28	–
CCCN(CCCCNc1ccnc2cc(Cl)ccc12)Cc1ccc(C)o1	8.13	7.52
CCCN(CCCCNc1ccnc2cc(Cl)ccc12)Cc1c(F)cccc1OC	8.00	7.95
CCCN(CCCNc1ccnc2cc(Cl)ccc12)Cc1cccc(F)c1O	9.01	8.59
CCCN(CCCNc1ccnc2cc(Cl)ccc12)Cc1cc(O)ccc1O	8.54	7.65
CCCN(CCCCNc1ccnc2cc(Cl)ccc12)Cc1cccs1	8.14	7.66
CCCN(CCCCNc1ccnc2cc(Cl)ccc12)Cc1cc(OC)ccc1O	8.17	7.56
CCCN(CCCCNc1ccnc2cc(Cl)ccc12)Cc1cc(OC(F)(F)F)ccc1O	8.62	8.23
CCCN(CCCCNc1ccnc2cc(Cl)ccc12)Cc1cccc2c1OCO2	8.38	7.64
CCCN(CCCCNc1ccnc2cc(Cl)ccc12)Cc1ccccc1O	8.15	7.70
CCCN(CCCCNc1ccnc2cc(Cl)ccc12)Cc1cccc(F)c1O	8.85	8.34
CCCN(CCCCNc1ccnc2cc(Cl)ccc12)Cc1cc(O)ccc1O	8.66	8.05
CCCN(CCCNc1ccnc2cc(Cl)ccc12)Cc1ccco1	7.91	7.48
CCCN(CCCCNc1ccnc2cc(Cl)ccc12)Cc1cc(F)ccc1OC	8.72	8.31
CCCN(CCCNc1ccnc2cc(Cl)ccc12)Cc1ccccc1O	9.19	8.74
CCCN(CCCCNc1ccnc2cc(Cl)ccc12)Cc1ccc(Cl)o1	8.37	8.22
CCCN(CCCNc1ccnc2cc(Cl)ccc12)Cc1cccs1	7.49	6.85
CCCN(CCCCNc1ccnc2cc(Cl)ccc12)Cc1ccco1	8.51	8.40
CCCN(CCCNc1ccnc2cc(C)ccc12)Cc1cc([N+](=O)[O-])ccc1O	7.41	6.90
